Columns and labels:
A549 = test: Antiproliferative activity against human A549 cells after 48 hrs by MTT assay; type: functional, cell-based; settings: A549, 48 h
How it was run: (§1)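 MTT viability read-out; cells cultured in DMEM and exposed to compound for 48 h. IC50 taken as the concentration giving 50% inhibition of tumour cell proliferation.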

[1] = Inhibition of tubulin polymerization at 3 uM
How it was run: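 Reaction started by GTP addition and run protected from light at 37 °C. Polymerization followed as fluorescence increase at 360/420 nm excitation/emission. Percent inhibition calculated relative to untreated control.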

HT-29 = test: Antiproliferative activity against human HT-29 cells after 48 hrs by MTT assay; type: functional, cell-based; settings: HT-29, 48 h; how it was run: as §1
HeLa = test: Antiproliferative activity against human HeLa cells after 48 hrs by MTT assay; type: functional, cell-based; how it was run: as §1
[2] = Inhibition of tubulin polymerization at 30 uM
How it was run: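 GTP addition starts the reaction, run protected from light at 37 °C. Polymerization followed as fluorescence increase at 360/420 nm excitation/emission; % inhibition calculated against untreated control.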

| Compound | IC50 (A549) [µM] | inhibition [1] [%] | IC50 (HT-29) [µM] | IC50 (HeLa) [µM] | inhibition [2] [%] |
| --- | --- | --- | --- | --- | --- |
| COc1cc2c(c(OC)c1OC)-c1ccc(OC)c(=O)cc1[C@@H](NC(C)=O)CC2 [COLCHICINE] | < 1 | 53.8 | < 1 | < 1 |  |
| Cc1cc(C)c(-c2cn(CC(=O)c3ccccc3)nn2)cc1C | 91 |  | 190 | > 300 | 6.6 |
| O=C(Cn1cc(CO)nn1)c1ccccc1 | > 300 |  | > 300 | > 300 |  |
| CCC(C(=O)c1ccccc1)n1cc(-c2ccccc2)nn1 (configuration not stated) | 26 |  | 116 | 155 | 19.3 |
| O=C(Cn1cc(-c2ccccc2)nn1)c1ccccc1 | > 300 |  | > 300 | > 300 |  |
| COc1ccc(-c2cn(CC(=O)c3ccccc3)nn2)cc1 | 187 |  | > 300 | > 300 |  |
| O=C(Cn1cc(-c2ccccn2)nn1)c1ccccc1 | > 300 |  | > 300 | > 300 |  |
| COc1ccc(C(=O)Cn2cc(-c3ccccc3)nn2)cc1 | > 300 |  | 49 | > 300 | 14.1 |
| CCCCCc1ccc(-c2cn(CC(=O)c3ccccc3)nn2)cc1 | > 300 |  | > 300 | > 300 |  |
| O=C(Cn1cc(-c2ccsc2)nn1)c1ccccc1 | 260 |  | > 300 | > 300 |  |
| Cc1ccc(-c2cn(CC(=O)c3ccccc3)nn2)cc1 | 292 |  | 238 | > 300 | 2.8 |
| COc1cc([C@@H]2c3cc4c(cc3[C@H](O)[C@H]3COC(=O)[C@H]23)OCO4)cc(OC)c1OC |  | 58.1 |  |  |  |
| O=C(Cn1cc(-c2ccccc2)nn1)c1ccc(Cl)cc1 | > 300 |  | > 300 | > 300 |  |
| O=C(Cn1cc(-c2ccccc2)nn1)c1ccc(Br)cc1 | > 300 |  | > 300 | > 300 |  |
| COc1ccc2cc(-c3cn(CC(=O)c4ccccc4)nn3)ccc2c1 | > 300 |  | > 300 | > 300 |  |
| CC(C(=O)c1ccccc1)n1cc(-c2ccccc2)nn1 (configuration not stated) | > 300 |  | > 300 | > 300 |  |
| CCCCCCc1cn(CC(=O)c2ccccc2)nn1 | > 300 |  | > 300 | > 300 |  |
| Cc1ccc(C(=O)Cn2cc(-c3ccccc3)nn2)cc1 | > 300 |  | > 300 | > 300 |  |
